In ChEMBL document CHEMBL5252514, “Conopeptide-Derived κ-Opioid Agonists (Conorphins): Potent, Selective, and Metabolic Stable Dynorphin A Mimetics with Antinociceptive Properties” (J Med Chem, 2016):
Where a SMILES comes first, the peptide text is derived from it.

Tests used:
[1] = target: Kappa-type opioid receptor (Homo sapiens, UniProt P41145); assay: Displacement of [3H]U69593 from human kappa opioid receptor expressed in CHO-K1 cells incubated for 1 hr by 1450 microbeta scintillation counter analysis; format: cell-based
Sequence of Kappa-type opioid receptor (P41145 whole entry): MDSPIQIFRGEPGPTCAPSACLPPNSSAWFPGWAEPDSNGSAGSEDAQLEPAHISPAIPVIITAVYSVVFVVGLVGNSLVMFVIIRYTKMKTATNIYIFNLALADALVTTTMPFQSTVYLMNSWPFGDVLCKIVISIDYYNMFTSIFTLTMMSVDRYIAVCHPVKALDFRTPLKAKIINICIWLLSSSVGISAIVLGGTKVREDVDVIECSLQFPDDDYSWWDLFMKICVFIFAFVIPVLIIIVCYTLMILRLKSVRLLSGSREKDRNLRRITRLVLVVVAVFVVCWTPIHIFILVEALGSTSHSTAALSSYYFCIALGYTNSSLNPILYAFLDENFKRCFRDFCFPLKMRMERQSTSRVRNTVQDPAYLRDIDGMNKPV
Procedure, shortened: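 Membranes from transiently KOR-transfected CHO-K1 cells (~2 µg/well) used in SPA with 3H-U69,593 (1 nM). Competitor ranged 1 pM–10 µM in 50 mM Tris-HCl pH 7.4, 5 mM MgCl2, 0.1% BSA. Incubated 1 h at room temperature with shaking. Nonspecific binding defined with 10 µM dynorphin A. Sigmoidal dose-response fit; at least three independent experiments in triplicate.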

[2] = Metabolic stability in Wistar rat plasma assessed as half life by HPLC analysis; format: ADME, cell-free
Procedure, shortened: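 Peptide at 1 mg/mL in sterile PBS pH 7.4 was mixed 1:1 with thawed, centrifuged Wistar rat plasma supernatant and incubated at 37°C in triplicate. Samples at 0, 1, 2, 3, 4, 6 and 24 h were quenched with acetonitrile and then 2% TFA/water, and analysed by HPLC with inline electrospray MS.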

Compound	Ki [1]	half-life [2]
N=C(N)NCCC[C@H](NC(=O)[C@H](CCCNC(=N)N)NC(=O)[C@@H]1CSSC[C@H](NC(=O)[C@@H](N)CC(N)=O)C(=O)N1)C(=O)N[C@@H](CCC(N)=O)C(=O)N[C@@H](CC1CCCCC1)C(=O)N[C@H]1CSSC[C@@H](C(N)=O)NC1=O (HELM PEPTIDE1{N.C.C.R.R.Q.[Cha].C.C.[am]}$PEPTIDE1,PEPTIDE1,2:R3-3:R3|PEPTIDE1,PEPTIDE1,8:R3-9:R3$$$V2.0)	1.3 nM	< 15 min
N=C(N)NCCC[C@@H](NC(=O)[C@@H]1CCC(=O)N1)C(=O)N[C@H](CCCNC(=N)N)C(=O)N[C@@H](CCC(N)=O)C(=O)N[C@@H](CC1CCCCC1)C(=O)N[C@H]1C[Se]SC[C@@H](C(N)=O)NC1=O	7.8 nM	360 min
N=C(N)NCCC[C@@H](NC(=O)[C@@H](CCCNC(=N)N)NC(=O)[C@@H]1CCCN1C(=O)c1ccc(Cl)cc1)C(=O)N[C@@H](CCC(N)=O)C(=O)N[C@@H](CC1CCCCC1)C(=O)N[C@H]1CSSC[C@@H](C(N)=O)NC1=O	0.13 nM	60 min
CC[C@H](C)[C@H](NC(=O)[C@H](CCC(N)=O)NC(=O)[C@H](CCCNC(=N)N)NC(=O)[C@@H](N)CCCNC(=N)N)C(=O)N[C@H]1CSSC[C@@H](C(N)=O)NC1=O (HELM PEPTIDE1{R.R.Q.I.C.C.[am]}$PEPTIDE1,PEPTIDE1,5:R3-6:R3$$$V2.0)	270 nM	45 min
N=C(N)NCCC[C@@H](NC(=O)[C@H]1NCCc2ccccc21)C(=O)N[C@H](CCCNC(=N)N)C(=O)N[C@@H](CCC(N)=O)C(=O)N[C@@H](CC1CCCCC1)C(=O)N[C@H]1CSSC[C@@H](C(N)=O)NC1=O	1.18 nM	45 min
COc1ccc(C(=O)N2CCC[C@H]2C(=O)N[C@H](CCCNC(=N)N)C(=O)N[C@H](CCCNC(=N)N)C(=O)N[C@@H](CCC(N)=O)C(=O)N[C@@H](CS)C(=O)N[C@@H](CC2CCCCC2)C(=O)N[C@H]2CSSC[C@@H](C(N)=O)NC2=O)cc1	0.59 nM	120 min
N=C(N)NCCC[C@@H](NC(=O)[C@@H]1Cc2ccccc2CN1)C(=O)N[C@H](CCCNC(=N)N)C(=O)N[C@@H](CCC(N)=O)C(=O)N[C@@H](CC1CCCCC1)C(=O)N[C@H]1CSSC[C@@H](C(N)=O)NC1=O	0.91 nM	45 min
N=C(N)NCCC[C@@H](NC(=O)[C@@H](CCCNC(=N)N)NC(=O)[C@@H]1CCCN1C(=O)c1ccc2ccccc2c1)C(=O)N[C@@H](CCC(N)=O)C(=O)N[C@@H](CC1CCCCC1)C(=O)N[C@H]1CSSC[C@@H](C(N)=O)NC1=O	0.07 nM	30 min
CC[C@H](C)[C@H](NC(=O)[C@H](CCCNC(=N)N)NC(=O)[C@H](CCCNC(=N)N)NC(=O)[C@H](CC(C)C)NC(=O)[C@H](Cc1ccccc1)NC(=O)CNC(=O)CNC(=O)[C@@H](N)Cc1ccc(O)cc1)C(=O)N[C@@H](CCCNC(=N)N)C(=O)N1CCC[C@H]1C(=O)N[C@@H](CCCCN)C(=O)N[C@@H](CC(C)C)C(=O)N[C@@H](CCCCN)C(=O)N[C@@H](Cc1c[nH]c2ccccc12)C(=O)N[C@@H](CC(=O)O)C(=O)N[C@@H](CC(N)=O)C(=O)N[C@@H](CCC(N)=O)C(N)=O		120 min
N=C(N)NCCC[C@H](NC(=O)[C@H](CCCNC(=N)N)NC(=O)[C@@H]1CSSC[C@H](NC(=O)[C@@H](N)CC(N)=O)C(=O)N1)C(=O)N[C@@H](CCC(N)=O)C(=O)N[C@@H](Cc1cccc2ccccc12)C(=O)N[C@H]1CSSC[C@@H](C(N)=O)NC1=O (HELM PEPTIDE1{N.C.C.R.R.Q.[O=C([C@H](Cc1cccc2ccccc12)N[*:1])[*:2]].C.C.[am]}$PEPTIDE1,PEPTIDE1,2:R3-3:R3|PEPTIDE1,PEPTIDE1,8:R3-9:R3$$$V2.0)	2.9 nM	< 15 min
N=C(N)NCCC[C@@H](NC(=O)[C@@H](CCCNC(=N)N)NC(=O)[C@@H]1CCCN1C(=O)c1ccc2ccccc2c1)C(=O)N[C@@H](CCC(N)=O)C(=O)N[C@@H](CC1CCCCC1)C(=O)N[C@H]1CSSC[C@@H](C(=O)O)NC1=O	229 nM	30 min
N=C(N)NCCC[C@@H](NC(=O)c1cc2ccccc2cc1N)C(=O)N[C@H](CCCNC(=N)N)C(=O)N[C@@H](CCC(N)=O)C(=O)N[C@@H](CC1CCCCC1)C(=O)N[C@H]1CSSC[C@@H](C(N)=O)NC1=O	0.64 nM	60 min
N=C(N)NCCC[C@@H](NC(=O)[C@@H](CCCNC(=N)N)NC(=O)[C@@H]1CCCN1C(=O)c1ccccc1)C(=O)N[C@@H](CCCCN)C(=O)N[C@@H](CC1CCCCC1)C(=O)N[C@H]1CSSC[C@@H](C(N)=O)NC1=O	0.59 nM	
CC[C@H](C)[C@H](NC(=O)[C@H](CCCN=C(N)N)NC(=O)[C@H](CCCN=C(N)N)NC(=O)[C@H](CC(C)C)NC(=O)[C@H](Cc1ccccc1)NC(=O)CNC(=O)CNC(=O)[C@@H](N)Cc1ccc(O)cc1)C(=O)N[C@@H](CCCN=C(N)N)C(=O)N1CCC[C@H]1C(=O)N[C@@H](CCCCN)C(=O)N[C@@H](CC(C)C)C(=O)N[C@@H](CCCCN)C(N)=O	0.4 nM	
N=C(N)NCCC[C@@H](NC(=O)[C@@H](CCCNC(=N)N)NC(=O)[C@@H]1CCCN1C(=O)c1ccccc1)C(=O)N[C@@H](CCC(N)=O)C(=O)N[C@@H](CC1CCCCC1)C(=O)N[C@H]1CSSCCN(CC(N)=O)C1=O	465 nM	
N=C(N)NCCC[C@@H](NC(=O)Cc1cccc(Cl)c1)C(=O)N[C@H](CCCNC(=N)N)C(=O)N[C@@H](CCC(N)=O)C(=O)N[C@@H](CC1CCCCC1)C(=O)N[C@H]1CSSC[C@@H](C(N)=O)NC1=O	2.1 nM	
CC[C@H](C)[C@H](NC(=O)[C@H](C)NC(=O)[C@H](CCCNC(=N)N)NC(=O)[C@H](CCCNC(=N)N)NC(=O)[C@@H]1CSSC[C@H](NC(=O)[C@@H](N)CC(N)=O)C(=O)N1)C(=O)N[C@H]1CSSC[C@@H](C(N)=O)NC1=O (HELM PEPTIDE1{N.C.C.R.R.A.I.C.C.[am]}$PEPTIDE1,PEPTIDE1,2:R3-3:R3|PEPTIDE1,PEPTIDE1,8:R3-9:R3$$$V2.0)	133 nM	
N=C(N)NCCC[C@@H](NC(=O)[C@@H](CCCNC(=N)N)NC(=O)[C@@H]1CCCN1C(=O)c1ccccc1)C(=O)N[C@@H](Cc1ccccc1)C(=O)N[C@@H](CC1CCCCC1)C(=O)N[C@H]1CSSC[C@@H](C(N)=O)NC1=O	0.59 nM	
N=C(N)NCCC[C@@H](NC(=O)[C@@H](CCCNC(=N)N)NC(=O)[C@@H]1CCCN1C(=O)c1ccccc1)C(=O)N[C@@H](CC(=O)O)C(=O)N[C@@H](CC1CCCCC1)C(=O)N[C@H]1CSSC[C@@H](C(N)=O)NC1=O	10.2 nM	
C[C@H](NC(=O)[C@H](CCC(N)=O)NC(=O)[C@H](CCCNC(=N)N)NC(=O)[C@H](CCCNC(=N)N)NC(=O)[C@@H]1CSSC[C@H](NC(=O)[C@@H](N)CC(N)=O)C(=O)N1)C(=O)N[C@H]1CSSC[C@@H](C(N)=O)NC1=O (HELM PEPTIDE1{N.C.C.R.R.Q.A.C.C.[am]}$PEPTIDE1,PEPTIDE1,2:R3-3:R3|PEPTIDE1,PEPTIDE1,8:R3-9:R3$$$V2.0)	2450 nM	
CC[C@H](C)[C@H](NC(=O)[C@H](CCC(N)=O)NC(=O)[C@H](CCCNC(=N)N)NC(=O)[C@H](CCCNC(N)=O)NC(=O)[C@@H]1CSSC[C@H](NC(=O)[C@@H](N)CC(N)=O)C(=O)N1)C(=O)N[C@H]1CSSC[C@@H](C(N)=O)NC1=O (HELM PEPTIDE1{N.C.C.[Cit].R.Q.I.C.C.[am]}$PEPTIDE1,PEPTIDE1,2:R3-3:R3|PEPTIDE1,PEPTIDE1,8:R3-9:R3$$$V2.0)	218 nM	
CC[C@H](C)[C@H](NC(=O)[C@H](CCC(N)=O)NC(=O)[C@H](CCCNC(=N)N)NC(=O)[C@H](CCCCN)NC(=O)[C@@H]1CSSC[C@H](NC(=O)[C@@H](N)CC(N)=O)C(=O)N1)C(=O)N[C@H]1CSSC[C@@H](C(N)=O)NC1=O (HELM PEPTIDE1{N.C.C.K.R.Q.I.C.C.[am]}$PEPTIDE1,PEPTIDE1,2:R3-3:R3|PEPTIDE1,PEPTIDE1,8:R3-9:R3$$$V2.0)	426 nM	
N=C(N)NCCC[C@@H](NC(=O)[C@@H](CCCNC(=N)N)NC(=O)[C@@H]1CCCN1C(=O)c1ccc([N+](=O)[O-])cc1)C(=O)N[C@@H](CCC(N)=O)C(=O)N[C@@H](CS)C(=O)N[C@@H](CC1CCCCC1)C(=O)N[C@H]1CSSC[C@@H](C(N)=O)NC1=O	2.2 nM	
CC(C)C[C@H](NC(=O)[C@H](CCC(N)=O)NC(=O)[C@H](CCCNC(=N)N)NC(=O)[C@H](CCCNC(=N)N)NC(=O)[C@@H]1CSSC[C@H](NC(=O)[C@@H](N)CC(N)=O)C(=O)N1)C(=O)N[C@H]1CSSC[C@@H](C(N)=O)NC1=O (HELM PEPTIDE1{N.C.C.R.R.Q.L.C.C.[am]}$PEPTIDE1,PEPTIDE1,2:R3-3:R3|PEPTIDE1,PEPTIDE1,8:R3-9:R3$$$V2.0)	24 nM	
N=C(N)NCCC[C@H](NC(=O)[C@H](CCCNC(=N)N)NC(=O)[C@@H]1CSSC[C@H](NC(=O)[C@@H](N)CC(N)=O)C(=O)N1)C(=O)N[C@@H](CCC(N)=O)C(=O)N[C@@H](Cc1ccccc1)C(=O)N[C@H]1CSSC[C@@H](C(N)=O)NC1=O (HELM PEPTIDE1{N.C.C.R.R.Q.F.C.C.[am]}$PEPTIDE1,PEPTIDE1,2:R3-3:R3|PEPTIDE1,PEPTIDE1,8:R3-9:R3$$$V2.0)	28 nM	
N=C(N)NCCC[C@@H](NC(=O)[C@@H](CCCNC(=N)N)NC(=O)[C@@H]1CCCN1C(=O)c1ccccc1)C(=O)N[C@@H](CCC(N)=O)C(=O)N[C@@H](CC1CCCCC1)C(N)=O	22500 nM	
N=C(N)NCCC[C@@H](NC(=O)[C@@H](CCCNC(=N)N)NC(=O)[C@@H]1CCCN1C(=O)c1ccc(Cl)cc1)C(=O)N[C@@H](CCC(N)=O)C(=O)N[C@@H](CC1CCCCC1)C(=O)N[C@H]1CSSC[C@@H](C(=O)O)NC1=O	795 nM	
CC[C@H](C)[C@H](NC(=O)[C@H](CCC(N)=O)NC(=O)[C@H](CCCNC(=N)N)NC(=O)[C@H](CCCNC(=N)N)NC(=O)[C@@H]1CSSC[C@H](NC(=O)[C@@H](N)CC(N)=O)C(=O)N1)C(N)=O (HELM PEPTIDE1{N.C.C.R.R.Q.I.[am]}$PEPTIDE1,PEPTIDE1,2:R3-3:R3$$$V2.0)	14700 nM	
